Screening data: PubChem BioAssay, Broad Institute
C2C12 statin = suppression of simvastatin myotoxicity. 330,000 compounds, 0.78% hits. rescue of ATP level, % at 7.49 µM. C2C12 myotubes + simvastatin, ATP luminescence, 48 h; scaled: DMSO 0, geranylgeraniol control 100. AID 602340;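 active = mean ATP rescue above about 67%, or every replicate alone reaching that limit, limit read from the data, passing the limit was not always enough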;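 also: myotubes were challenged with 10 µM simvastatin during compound exposure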
Mot1-301 SUMO = blocks SUMOylation pathway, rescuing yeast Mot1-301 growth; S. cerevisiae Mot1-301 growth rescue, ATP luminescence, 38.5C; percent above DMSO median, 100 means doubled; growth rescue, % at 18.8 µM; 320,000 compounds, 1% hits; AID 2716;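 active = every valid replicate shows activation above 250% relative to neutral control wells; inactive = the rest, any valid replicate at or below 250%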;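 also: OY570 slx delta 5 strain wells were the positive control but not used for scaling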
Cneo AK release = Cryptococcus neoformans lysis via adenylate kinase release; C. neoformans lysis, adenylate kinase release luminescence, 4 h; normalised: neutral wells 0, clomiphene wells 100; lysis activity, % at 15 µM; 360,000 compounds, 0.2% hits; AID 651654;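 active = mean lysis activity across replicates of at least 80%, whatever share of replicates individually reach that level; inactive = mean lysis activity below 80%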
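Assay system: log-phase C. neoformans yeast / Quantity: yeast cell density of 5 × 10^6 cells/mL / Medium: fresh YPD growth medium / Compound: single dose / Timing: static 4 h at 37 °C with compound, 1 h detection / Measured by: adenylate kinase release luminescence / Read-out: lysis from increased AK signal / Benchmarks: Clomiphene as positive lysis control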
Mot1 SUMO dose = inhibits SUMO pathway, affecting Mot1-301 yeast growth; shares compounds with Mot1-301 SUMO; S. cerevisiae Mot1-301 galactose growth, ATP luminescence, 24 h; -100 = growth of slx-deleted rescue strain; growth activity, percent, % at 42 µM; 2,300 tested, under 10 active; AID 493004;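 active = Signal drops as the depositor expects, and the fitted half-maximal dose is no more than ten times the top valid tested dose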;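 also: more negative values mean stronger growth rescue toward the control strain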
The depositor's hits bear a star; . = not tested or not shown; + = active, no number. Hits are enriched below; roughly 1.5% of the tested compounds scored in any of these assays.

SMILES | C2C12 statin | Mot1-301 SUMO | Cneo AK release | Mot1 SUMO dose
CCC(=O)N[C@@H]1C=C[C@@H](CC(=O)NCCN2CCCCC2)O[C@@H]1CO | -1 | . | 3 | .
COc1ccc(CNc2cc(NCCCO)c([N+](=O)[O-])c3nonc23)cc1 | . | 170 | . | .
NC(CO)C12CC3CC(CC(C3)C1)C2 (configuration not stated) | -9 | 1 | 2 | .
O=C(COC(=O)/C=C/c1ccccc1)NNC(=O)c1ccccc1F | -9 | . | -2 | .
CN1CCN(S(=O)(=O)c2ccc3ccccc3c2)CC1 | 1 | -25 | -1 | .
COc1ccc(-c2cc(C(F)(F)F)nc(N)n2)cc1 | -6 | -14 | 0 | .
Cc1ccc(N2C(=O)c3cccc4c([N+](=O)[O-])ccc(c34)C2=O)c2cccnc12 | -26 | 8 | -2 | .
CN1c2ccc(-c3ccccc3F)cc2[C@H]2[C@H](CCN2S(=O)(=O)c2ccc(F)cc2)[C@@H]1CO | -25 | . | 5 | .
O=C(C[C@@H]1CC[C@H]2[C@@H](COC[C@@H](O)CN2CCC(F)(F)F)O1)NCc1ccc(Oc2ccccc2)cc1 | 18 | . | 0 | .
C[C@@H]1CN([C@H](C)CO)C(=O)CCCn2cc(nn2)CO[C@H]1CN(C)C(=O)CCCN(C)C | 11 | . | 10 | .
CN(C)CC/C=C1/c2ccccc2Sc2c(O)cc(Cl)cc21 | . | 2 | 0 | .
CCC(=O)N1C[C@H](C)[C@@H](OC)CN(C)C(=O)c2ccc(NC(=O)C3CCOCC3)cc2OC[C@H]1C | -6 | . | 43 | .
COc1ccc(S(=O)(=O)N(C)C[C@@H]2OCCCC[C@H](C)Oc3ccc(NC(=O)Nc4ccc(C(F)(F)F)cc4)cc3C(=O)N([C@@H](C)CO)C[C@H]2C)cc1 | -24 | . | 4 | .
CC(=O)NNC(=O)CCn1c2c(c3ccccc31)CCCC2 | . | 3 | 0 | .
Cc1ccc(S(=O)(=O)N(C)C[C@H]2OCCCC[C@@H](C)Oc3ccc(NC(=O)Nc4cccc5ccccc45)cc3C(=O)N([C@H](C)CO)C[C@@H]2C)cc1 | . | . | 1 | .
N#C/C(=C\c1cc([N+](=O)[O-])c(N2CCOCC2)cc1N1CCOCC1)c1nc2ccccc2[nH]1 | -1 | 361* | 1 | 1
O=C(NCC[C@@H]1CC[C@@H](NC(=O)C2CCCCC2)[C@@H](CO)O1)c1cc(Cl)cc(Cl)c1 | 1 | . | 3 | .
C=C(C)C(=O)OC1(C(F)(F)F)Oc2cc(C)ccc2NC1=O (configuration not stated) | 16 | 363* | -1 | -2
COCCNC(=O)C(=O)NCC1OCCN1C(=O)c1ccc(Cl)cc1 (configuration not stated) | 0 | 525* | 0 | 1
CCCn1c(SC(C)C(=O)NCC2CCCO2)nc2sc(CC)cc2c1=O (configuration not stated) | -1 | 466* | 5 | 1
COc1cccc(CNC(=O)CCCn2nc(C)c3c(C)n(-c4ccccc4)nc3c2=O)c1 | -11 | 531* | -2 | 0
Cc1c(NC(=O)c2cc(-c3ccccc3)on2)c(=O)n(-c2ccccc2)n1C | -9 | 1 | -3 | .
C[C@@H]1CCCCO[C@H](CN(C)C(=O)Nc2ccc(F)cc2)[C@@H](C)CN([C@@H](C)CO)C(=O)c2cc(NS(=O)(=O)c3ccc(F)cc3)ccc2O1 | . | . | -3 | .
Cc1ccc(-c2noc(CCCOc3ccc(Cl)cc3Cl)n2)cc1 | 6 | -1 | -1 | .
CCCCn1c(/N=C/c2ccc(N(C)C)cc2)nc2ccccc21 | . | -6 | 3 | .
SMILES | C2C12 statin | Mot1-301 SUMO | Cneo AK release | Mot1 SUMO dose
CN(C)C(=O)C[C@@H]1CC[C@@H]2[C@H](COC[C@H](O)CN2CC2CCCCC2)O1 | 10 | . | -1 | .
C/C(=N/Nc1ccc(F)cc1)c1ccc(Cl)s1 | 6 | 384* | . | 0
Cc1cnc(NC(=O)CN2CCN(c3ccccc3F)CC2)s1 | . | 990* | -1 | 0
COc1ccccc1/C=C/C(=O)c1ccccc1 | . | 85 | . | .
O=C(CCC(=O)OCC(=O)c1ccc(Br)cc1)Nc1cccc2cccnc12 | -11 | 429* | -1 | 0
Cc1ccc(-c2csc(NC(=O)CSc3nc(C)cs3)n2)cc1 | -3 | 541* | 2 | 0
S=C(NCCCc1ccccc1)Nc1ccccc1Cl | . | 28 | . | .
CC(=O)c1ccc(Nc2cc(C)nc3ccccc23)cc1 | . | 574* | . | 0
